What was measured:
[1] = Selectivity index, ratio of IC50 for HT-29 cells to IC50 for transgenic DsRed2 Leishmania donovani promastigotes strain LV82; type: toxicity, cell-based; conditions: human; read-out: Ratio IC50
Summary of the method: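 Ratio of the HT-29 cytotoxicity IC50 (72 h, sulforhodamine B) to the IC50 against DsRed2 L. donovani LV 82 promastigotes (72 h at 23 °C, flow cytometry).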

[2] = test system: HT-29; test: Cytotoxicity against human HT-29 cells assessed as inhibition of cell survival after 72 hrs by sulforhodamine B assay; type: cell-based; conditions: HT-29, 72 h
Summary of the method: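 HT-29 cells, 9500 per well, exposed to a concentration series in triplicate for 72 h. Controls: 10% DMSO in water (negative) and paclitaxel in that carrier (positive).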

[3] = test system: Leishmania donovani; test: Antileishmanial activity against transgenic DsRed2 Leishmania donovani promastigotes strain LV82 assessed as parasite killing after 72 hrs by flow cytometry; type: functional, organism-based; conditions: LV82, 72 h
[4] = test system: Leishmania donovani; test: Antileishmanial activity against Leishmania donovani […] stain LV82 infected in iv dosed BALB/c mouse assessed as parasite burden reduction in spleen cells after 2 weeks of postinjection by Giemsa staining-light microscopy; type: functional, organism-based
Summary of the method: (§1)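 BALB/c mice infected by tail vein with 10^7 L. donovani LV 82 amastigotes; treated iv two weeks post-infection (100 µL; 2.8, 5.6 or 11.1 mg/kg in 10% DMSO/PBS; vehicle negative control; sodium stibogluconate 70 mg/kg positive control). Sacrificed two weeks later; liver and spleen weighed, impression smears MeOH-fixed, Giemsa-stained, amastigotes counted per 1000 host nuclei by light microscopy; LDU = organ weight (g) × that count.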

[5] = test system: Leishmania donovani; test: Antileishmanial activity against Leishmania donovani promastigotes stain LV82 infected in iv dosed BALB/c mouse assessed as parasite burden reduction in liver cells after 2 weeks of postinjection by Giemsa staining-light microscopy; type: functional, organism-based; summary of the method: as §1
[6] = test system: Mus musculus; test: Toxicity in BALB/c mouse at 2.8 to 70 mg/kg, iv after 2 weeks; type: organism-based; conditions: in vivo, 336 h, in the assay text read “2.8 to 11.1 mg/kg” for “2.8 to 70 mg/kg”
Summary of the method: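 Infected BALB/c mice (about 18 g) watched for overt toxicity over two weeks after one 100 µL iv dose in 10% DMSO/PBS: vehicle, test doses 2.8, 5.6 or 11.1 mg/kg, or sodium stibogluconate 70 mg/kg.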

## COc1ccc2cc1Oc1ccc(cc1)C[C@H]1c3cc(OC)c(OC)c(c3CCN1C)Oc1c(OC)c(OC)cc3c1[C@H](C2)N(C)CC3 [THALIDASINE]
[1]
  selectivity ratio: 0.5
[2]
  IC50: 5.5 µM
[3]
  IC50: 10.1 µM

## COc1ccc2cc1Oc1ccc(cc1)C[C@H]1c3cc(OC)c(OC)c(c3CCN1C)Oc1c(O)c(OC)cc3c1[C@H](C2)NCC3
[4]
  inhibition: Dose-dependent effect
[1]
  selectivity ratio: 29.3
[5]
  inhibition: Dose-dependent effect
[2]
  IC50: 8.2 µM
[6]
  Activity: Non-toxic
[3]
  IC50: 0.28 µM

## COc1ccc2cc1Oc1ccc(cc1)C[C@H]1c3cc(OC)c(OC)c(c3CCN1C)Oc1c(O)c(OC)cc3c1[C@H](C2)N(C)CC3 [THALRUGOSIDINE]
[1]
  selectivity ratio: 3.6
[2]
  IC50: 3.6 µM
[3]
  IC50: 1 µM
